Assay outcomes (PubChem BioAssay)
Kir21 inh = inhibitors of mouse Kir2.1 inward-rectifier potassium channel; Inward rectifier potassium channel 2 (Mus musculus), P35561; HEK293-Kir2.1, FluxOR thallium flux fluorescence; active compounds read low; B-score at 10 µM; actives 0.85% (n = 310,000);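 active = fluorescence ratio B-score at or below minus 3 SD of library scores, with starting-brightness B-score within 2 SD, cut at about -4.2 in these data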;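 note: channel flux triggered by added potassium and thallium sulfate stimulus; B-score of peak minus minimum fluorescence over baseline after thallium stimulus; more negative B-score means stronger Kir2.1 block with less thallium influx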
Target sequence (P35561 whole entry, looked up): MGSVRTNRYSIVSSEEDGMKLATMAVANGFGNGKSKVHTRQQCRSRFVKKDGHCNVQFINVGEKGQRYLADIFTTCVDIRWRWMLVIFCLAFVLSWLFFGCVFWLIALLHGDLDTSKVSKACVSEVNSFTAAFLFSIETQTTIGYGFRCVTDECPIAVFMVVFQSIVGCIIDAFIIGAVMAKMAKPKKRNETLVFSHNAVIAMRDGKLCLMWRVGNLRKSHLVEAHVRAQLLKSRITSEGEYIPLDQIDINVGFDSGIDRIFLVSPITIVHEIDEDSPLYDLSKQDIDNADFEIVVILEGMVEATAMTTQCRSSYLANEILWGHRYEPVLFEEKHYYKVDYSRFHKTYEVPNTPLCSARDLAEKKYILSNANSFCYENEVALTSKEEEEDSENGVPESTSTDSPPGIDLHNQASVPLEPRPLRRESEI
KCNQ1 inh = inhibitors of human KCNQ1 channel, primary screen, cell-based, thallium flux, high-throughput; CHO-K1 KCNQ1, FluxOR thallium flux fluorescence; active compounds read high; B-score at 10 µM; actives 1.3% (n = 310,000); Potassium voltage-gated channel subfamily KQT member 1 (Homo sapiens), P51787; AID 2642, 2010;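 active = compounds whose thallium flux B-score, printed positive for inhibition, exceeds three library SD while starting fluorescence stays within three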;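 note: channel opened by potassium depolarization with thallium stimulus after 20 min compound exposure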
hERG rescue = hERG rescue from dofetilide block, primary screen, cell-based, CHO-hERG, FluxOR thallium flux, dofetilide IC70. Voltage-gated inwardly rectifying potassium channel KCNH2 (Homo sapiens), Q12809. dofetilide IC70 present. activation (rescue from dofetilide block), less the hit threshold, % at 10 µM. actives 0.51% (n = 310,000). AID 1511, 2009;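 active = activation above the mean of controls blocked by dofetilide plus 5 SD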;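 note: thallium influx through hERG after potassium depolarization seen as dye fluorescence rise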
KCNK3 inh = human KCNK3 channel inhibitors, primary screen, CHO cells, FluxOR thallium flux, B-score; Potassium channel subfamily K member 3 (Homo sapiens), O14649; FluxOR fluorescence; active compounds read low; B-score at 10 µM; actives 0.84% (n = 340,000);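 active = B-score under library mean minus 4 SD, starting fluorescence ratio at most library mean plus 5 SD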;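 note: more negative B-score means stronger inhibition of thallium flux through KCNK3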
KCNQ1 act = potentiators or activators of KCNQ1 channel, primary screen, cell-based, thallium flux, high-throughput | actives 0.35% (n = 310,000) | CHO-K1 KCNQ1, thallium flux FluxOR fluorescence; active compounds read high | B-score at 10 µM;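 active = fluorescence ratio B-score, a plate-corrected score, at least three library SD, with initial intensity B-score within 5 SD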
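System: Stable KCNQ1 CHO-K1 line | Incubation: 90 min dye loading and 20 min compound exposure, both at room temperature | Measure: Ratio B score | Medium: Assay buffer for compound exposure, DMSO matched across wells | Compound dosing: Single-concentration screen | Probe or stimulus: K+/Tl+ depolarizing stimulus | Measured by: Kinetic FluxOR fluorescence, 10 s baseline plus 110 s post-stimulus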
KCNK9 block = KCNK9 potassium channel inhibitors, primary screen, HEK293 cells, thallium flux; Potassium channel subfamily K member 9 (Homo sapiens), Q9NPC2; FluxOR thallium flux fluorescence; active compounds read low; B-score at 10 µM; actives 1.2% (n = 310,000);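 active = ratio B-score over 3 SD below the library mean, with starting fluorescence within 5 SD of its mean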;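 note: negative B-score means less thallium flux so channel inhibition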
KCNQ1 block val = KCNQ1 potassium channel inhibitors, confirmation, cell-based, Tl flux, duplicate; shares compounds with KCNQ1 inh; KCNQ1 cell line, FluxOR thallium flux fluorescence; inhibition, % at 10 µM; actives 93% (n = 1,600); AID 588353, 2011;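 active = primary screen active, with duplicate mean exceeding buffer control mean plus 3 SD of buffer wells, cut at about 28% in these data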
CHO KCNQ1 ctr = thallium flux effects in parental CHO cells, counter-screen for KCNQ1 inhibitor project, cell-based, Tl flux. AID 588366, 2011. shares compounds with KCNQ1 inh. actives 21% (n = 1,600). parental CHO-K1, FluxOR thallium flux fluorescence ratio; active compounds read low; zero means no signal rise above baseline. fluorescence ratio (Tl flux) at 10 µM;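 active = mean of duplicate thallium-flux fluorescence ratios in parental host cells more than 5 SD below the buffer control mean, cut at about 0.38 in these data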;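 note: ratio is peak minus minimum fluorescence divided by baseline fluorescence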
KCNQ1 APC inh = KCNQ1 channel inhibitors, confirmation, orthogonal assay, cell-based, automated electrophysiology. shares compounds with KCNQ1 inh. KCNQ1-CHO cells, automated patch clamp current. calls only at 10 µM. actives 20% (n = 490);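 active = KCNQ1 current drop exceeding 3 SD of negative control wells, seen in both duplicate runs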;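 note: steady state current during a 2 s step from -80 to +40 mV; negative values mean current inhibition and positive values mean potentiation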
KCNQ2 inh = KCNQ2 channel inhibition, selectivity assay for KCNQ1 inhibitor project, cell-based; shares compounds with KCNQ1 inh; KCNQ2 cells, FluxOR thallium flux fluorescence; inhibition, % at 10 µM; actives 71% (n = 1,600); AID 651746, 2012;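 active = mean percent inhibition of the KCNQ2 thallium signal more than 5 SD above the buffer-only control wells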;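 note: KCNQ2 expressed in CHO cells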
KCNQ1 KCNE1 spec = KCNQ1/KCNE1 channel inhibition, selectivity assay for KCNQ1 inhibitor project, CHO-K1 cells, thallium flux, FluxOR; shares compounds with KCNQ1 inh; FluxOR thallium flux fluorescence; inhibition, % at 10 µM; actives 77% (n = 1,600);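 active = mean percent inhibition of duplicate wells above the buffer-only control mean plus 3 SD of those controls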
Hits are given with their value. The list is not random: actives were taken first. Their share in the collection is about 3.7%.

Screening COc1nc(-c2ccccc2)cc(-c2ccc(OC)c(OC)c2)n1 returned Kir21 inh inactive, KCNQ1 inh 7, hERG rescue inactive, KCNK3 inh inactive, KCNQ1 act inactive, KCNK9 block inactive, KCNQ1 block val 119, CHO KCNQ1 ctr inactive, KCNQ1 APC inh inactive, KCNQ2 inh 110% and KCNQ1 KCNE1 spec 131%.
Screening O=C1C=C(NC(=O)Nc2ccc(Cl)c(Cl)c2)CCC1 returned Kir21 inh inactive, KCNQ1 inh 13, hERG rescue inactive, KCNK3 inh inactive, KCNQ1 act inactive, KCNK9 block inactive, KCNQ1 block val 39, CHO KCNQ1 ctr inactive, KCNQ2 inh inactive and KCNQ1 KCNE1 spec inactive.
`CCN(CC)S(=O)(=O)c1cccc(-c2nnc(SCC(=O)c3cc(C)n(C)c3C)o2)c1` gave Kir21 inh inactive, KCNQ1 inh inactive, hERG rescue inactive, KCNK3 inh inactive, KCNQ1 act inactive and KCNK9 block inactive.
Screening CCc1noc(C)c1C(=O)N1CCCSC1=Nc1ccccc1C(C)C returned Kir21 inh inactive, KCNQ1 inh 6, hERG rescue inactive, KCNK3 inh inactive, KCNQ1 act inactive, KCNK9 block inactive, KCNQ1 block val 84, CHO KCNQ1 ctr inactive, KCNQ2 inh 106% and KCNQ1 KCNE1 spec 104%.
Screening O=C(O)CC(NC(=O)CCC1CCCCC1)c1cc([N+](=O)[O-])ccc1Cl (centres undefined) returned Kir21 inh inactive, KCNQ1 inh inactive, hERG rescue inactive, KCNK3 inh inactive, KCNQ1 act inactive and KCNK9 block inactive.
`COc1cccc(NC(=S)N(Cc2ccco2)C(C)c2ccco2)c1` (centres undefined) gave Kir21 inh inactive, KCNQ1 inh inactive, hERG rescue inactive, KCNK3 inh inactive, KCNQ1 act inactive and KCNK9 block inactive.
Screening COc1ccc(CN2C(=O)c3cccnc3C2=O)cc1S(=O)(=O)N(C)c1cccc(C)c1 returned Kir21 inh inactive, KCNQ1 inh inactive, hERG rescue inactive, KCNK3 inh inactive, KCNQ1 act inactive and KCNK9 block inactive.
For Oc1ccc(NC(=S)N=Nc2c(O)[nH]c3ccc(Br)cc23)cc1 the results were Kir21 inh inactive, KCNQ1 inh 7, hERG rescue inactive, KCNK3 inh inactive, KCNQ1 act inactive, KCNK9 block inactive, KCNQ1 block val 108, CHO KCNQ1 ctr inactive, KCNQ1 APC inh inactive, KCNQ2 inh 75% and KCNQ1 KCNE1 spec 158%.
Screening NCCC(=O)N1c2ccccc2Sc2ccc(Cl)cc21 returned Kir21 inh -4.8, KCNQ1 inh 7, hERG rescue inactive, KCNK3 inh inactive, KCNQ1 act inactive, KCNK9 block inactive, KCNQ1 block val 72, CHO KCNQ1 ctr inactive, KCNQ2 inh inactive and KCNQ1 KCNE1 spec 62%.
Screening O=C(Nc1cccc(F)c1)OC(CN1CCCCC1)C(F)(F)F (centres undefined) returned Kir21 inh inactive, KCNQ1 inh 7, hERG rescue inactive, KCNK3 inh inactive, KCNQ1 act inactive, KCNK9 block inactive, KCNQ1 block val 80, CHO KCNQ1 ctr inactive, KCNQ2 inh 81% and KCNQ1 KCNE1 spec 106%.
For CCn1nc(C)c(CNC(=O)c2cc(COc3ccc(F)cc3Cl)on2)c1C the results were Kir21 inh inactive, KCNQ1 inh 8, hERG rescue inactive, KCNK3 inh inactive, KCNQ1 act inactive, KCNK9 block inactive, KCNQ1 block val 40, CHO KCNQ1 ctr inactive, KCNQ2 inh inactive and KCNQ1 KCNE1 spec inactive.
CNC(=O)c1ccc(NC(=O)C2CCN(c3ncnc4sc(C)c(C)c34)CC2)cc1 was read as Kir21 inh inactive, KCNQ1 inh inactive, hERG rescue inactive, KCNK3 inh inactive, KCNQ1 act inactive and KCNK9 block inactive.
Screening CCN(Cc1ccccc1)C(c1ccncc1)c1nnnn1C(C)(C)C (centres undefined) returned Kir21 inh inactive, KCNQ1 inh inactive, hERG rescue inactive, KCNK3 inh inactive, KCNQ1 act inactive and KCNK9 block inactive.
For COc1cc(OC)c(OC)cc1/C=C1\Oc2cc(OCC(=O)N3Cc4ccccc4C[C@H]3C(=O)O)ccc2C1=O the results were Kir21 inh inactive, KCNQ1 inh inactive, hERG rescue inactive, KCNK3 inh inactive, KCNQ1 act inactive and KCNK9 block inactive.
Screening COc1ccccc1N1C(=O)c2cccc3c(N(C)CCO)ccc(c23)C1=O returned Kir21 inh inactive, KCNQ1 inh 7, hERG rescue inactive, KCNK3 inh inactive, KCNQ1 act inactive, KCNK9 block inactive, KCNQ1 block val 100, CHO KCNQ1 ctr 0.27, KCNQ2 inh inactive and KCNQ1 KCNE1 spec inactive.
For S=C(NCc1ccc(Cl)cc1)Nc1ccncc1 the results were Kir21 inh inactive, KCNQ1 inh 11, hERG rescue inactive, KCNK3 inh inactive, KCNQ1 act inactive, KCNK9 block inactive, KCNQ1 block val 144.5, CHO KCNQ1 ctr inactive, KCNQ1 APC inh active, KCNQ2 inh 98.3% and KCNQ1 KCNE1 spec 136.0%.
O=C(c1ccc2c(c1)OCO2)C1CCCN(Cc2cccc(C(F)(F)F)c2)C1 (centres undefined) was read as Kir21 inh inactive, KCNQ1 inh 7, hERG rescue inactive, KCNK3 inh inactive, KCNQ1 act inactive, KCNK9 block inactive, KCNQ1 block val 88, CHO KCNQ1 ctr inactive, KCNQ1 APC inh inactive, KCNQ2 inh 96% and KCNQ1 KCNE1 spec 97%.
